Assay results published in ChEMBL document CHEMBL2385009, “Guaiane-type sesquiterpenes from Curcuma phaeocaulis and their inhibitory effects on nitric oxide production” (J Nat Prod, 2013).

Columns and labels:
RAW264.7 [1] = test: Antiinflammatory activity in mouse RAW264.7 cells assessed as inhibition of LPS-induced nitric oxide production after 24 hrs by Griess assay; format: functional, cell-based; settings: RAW264.7, 24 h
Procedure, shortened: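 RAW 264.7 cells seeded at 1 × 10^5 cells/well, stimulated with LPS 1 μg/mL with or without test compound, 37 °C for 24 h. Nitrite in cell-free supernatant, taken as the NO indicator, measured by Griess reaction: supernatant mixed 1:1 with equal parts 1% sulfanilamide in 5% phosphoric acid and 0.1% N-(1-naphthyl)ethylenediamine, absorbance at 540 nm. Values given as IC50.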

RAW264.7 [2] = test: Cytotoxicity against mouse RAW264.7 cells at IC50 by MTT assay; format: cell-based

Row | SMILES | IC50 (RAW264.7 [1]) | Activity (RAW264.7 [2])
1 | CC(C)=C1C[C@H]2[C@H](CC[C@]2(C)O)[C@](C)(O)CC1=O [(1S,4S,5S,10R)-ZEDOARONDIOL] | 16.7 µM | Non-toxic
2 | CC1=C2C[C@@H]3[C@H](CC[C@@]3(C)O)[C@](C)(O)C[C@H]2OC1=O | 1.9 µM | Non-toxic
3 | CC1=C2C[C@@H]3[C@@](C)(O)CC[C@]34O[C@]4(C)[C@H](O)[C@]2(O)OC1=O [ZEDOAROLIDE A] | 87.1 µM | Non-toxic
4 | CC1=CC(=O)C(=C(C)C)C[C@H]2[C@H]1CC[C@]2(C)O [PROCURCUMENOL] | 13.7 µM | Non-toxic
5 | CC1=C2C[C@H]3[C@H](CC[C@]3(C)O)[C@@](C)(O)C[C@]2(O)OC1=O [ZEDOAROLIDE B] | 4.6 µM | Non-toxic
6 | Cc1cc(=O)c(C(C)(C)O)cc2c1CC[C@]2(C)O | 5.9 µM | Non-toxic
7 | CC1=C2C[C@H]3[C@@](C)(O)CC[C@@]34O[C@@]2(C[C@@]4(C)O)OC1=O | 1.5 µM | Non-toxic
8 | CC1=C2C[C@H]3[C@H](CC[C@]3(C)O)[C@@](C)(O)C[C@H]2OC1=O [ZEDOALACTONE A] | 1.6 µM | Non-toxic
9 | CC(C)C1=C[C@@H]2[C@@H](CC[C@@H]2C)[C@@](C)(O)CC1 | 11.4 µM | Non-toxic
10 | CC1=CC(=O)CC[C@@H]2[C@@](C)(O)CC[C@@]12O | 19.6 µM | Non-toxic
11 | CC1=C2C[C@@H]3[C@@](C)(O)CC[C@]3(O)[C@](C)(O)C=C2OC1=O [ZEDOALACTONE B] | 1.3 µM | Non-toxic
12 | CC1=C2C[C@@H]3[C@@](C)(O)CC[C@@]3(O)[C@](C)(O)C=C2OC1=O | 3 µM | Non-toxic
13 | CC1=C2C[C@]3(O)[C@H](C)CC[C@H]3[C@@](C)(O)C=C2OC1=O | 30.1 µM | Non-toxic
14 | C=C1C[C@]2(O)O[C@@]3(CC2=C(C)C)[C@@H](C)CC[C@@H]13 [ISOCURCUMENOL] | 9.8 µM | Non-toxic
15 | C[C@]12CCC(=O)C=C1CC[C@@H]1[C@@H]2[C@@H](O)C[C@@]2(C)[C@H]1CC[C@]2(O)C(=O)CO [HYDROCORTISONE] | 43.8 µM | 
16 | CC(C)=C1C[C@H]2[C@@H](CC[C@]2(C)O)[C@](C)(O)CC1=O [ZEDOARONDIOL] | 54.2 µM | Non-toxic
17 | CC(C)=C1C[C@H]2[C@H](CC[C@]2(C)O)[C@@](C)(O)CC1=O [ISOZEDOARONDIOL] | 1.4 µM | Non-toxic
18 | CC(C)C1=C[C@H]2[C@@H](CC[C@]2(C)O)[C@](C)(O)CC1 [ALISMOXIDE] | 4.3 µM | Non-toxic
19 | CC(=O)CCc1ccc(C(C)(C)O)c(=O)cc1C [CURCUMADIONOL] | 54.2 µM | Non-toxic
20 | CC(C)=C1C[C@H]2[C@@H](CC[C@]2(C)O)[C@@](C)(O)CC1=O | 10.3 µM | Non-toxic
21 | CC1=C2C[C@H]3[C@H](CC[C@]3(C)O)[C@@](C)(O)C[C@@H]2OC1=O [ZEDOALACTONE C] | 61.8 µM | Non-toxic
22 | CC1=C[C@]2(O)O[C@@]3(CC2=C(C)C)[C@@H](C)CC[C@@H]13 [CURCUMENOL] | 4.2 µM | Non-toxic
23 | CC(C)=C1C[C@H]2[C@@H](CC[C@]2(C)O)C(CO)=CC1=O | 12.9 µM | Non-toxic
24 | CC1=CC(=O)C(=C(C)C)C[C@@]2(O)[C@H]1CC[C@]2(C)O [PROCURCUMADIOL] | 11.7 µM | Non-toxic
25 | CC1=C2C[C@H]3[C@H](CC[C@]3(C)O)[C@](C)(O)C=C2OC1=O | 2.9 µM | Non-toxic
26 | COc1ccc2c(c1)c(CC(=O)O)c(C)n2C(=O)c1ccc(Cl)cc1 [INDOMETHACIN] | 12.1 µM | 
27 | CC1=C[C@@]2(O)O[C@@]3(CC2=C(C)C)[C@H](C)CC[C@@H]13 | 52.2 µM | Non-toxic
28 | CC1=C2C[C@@H]3[C@H](CC[C@@]3(C)O)[C@@](C)(O)C[C@@H]2OC1=O | 57.9 µM | Non-toxic
29 | CC1=C2C[C@@H]3[C@@](C)(O)CC[C@]3(O)[C@@](C)(O)C=C2OC1=O [ZEDOALACTONE D] | 1.6 µM | Non-toxic
30 | CC1=CC(=O)[C@@]2(C[C@]3(O)[C@@H](C)CC[C@@H]13)OC2(C)C [OXYCURCUMENOL EPOXIDE] | 57.4 µM | Non-toxic
